pIC50: −log10 of the molar value. Values after ≈ are worked out from the molar mass of the structure shown. Active and inactive are the calls of the source. The rule behind the calls is not given here.
Legend:
[1] = tested on: Mycobacterium kansasii; assay: Antimycobacterial activity against Mycobacterium kansasii My 235/80 after 21 days; assay type: functional; settings: My 235/80, 504 h
Outline: (§1)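 Micromethod MIC in Šula's semisynthetic medium at 37 °C. Compounds added in DMSO at 1000 down to 0.032 µmol/L. Isoniazid standard in sterile water at 0.5–250 µmol/L. Inocula: H37Rv 10^3, M. avium 10^5, M. kansasii 10^4. Read at 14 and 21 d, plus 7 d for M. kansasii.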

[2] = tested on: Nakaseomyces glabratus; assay: Antifungal activity against Candida glabrata 20/I at 500 micromol/L after 24 to 48 hrs by broth microdilution method; assay type: functional, organism-based
Outline: (§2)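 Broth microdilution in RPMI 1640 with glutamine, fluconazole as reference. For yeasts, MIC is ≥80% growth reduction (IC80) versus control. For filamentous fungi, the value is expressed as IC50. Readings at 24 and 48 h.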

[3] = tested on: Pichia kudriavzevii; assay: Antifungal activity against Candida krusei E28 after 24 hrs by broth microdilution method; assay type: functional; settings: E28, 24 h; outline: as §2
[4] = tested on: Trichophyton mentagrophytes; assay: Antifungal activity against Trichophyton mentagrophytes 445 after 72 hrs by broth microdilution method; assay type: functional; settings: Trichophyton mentagrophytes, 445, 72 h
Outline: (§3)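 Filamentous dermatophyte tested by broth microdilution in RPMI 1640 with glutamine, fluconazole as reference. Value expressed as IC50 relative to growth control. Read at 72 and 120 h.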

[5] = tested on: Candida albicans; assay: Antifungal activity against Candida albicans ATCC 44859 after 24 hrs by broth microdilution method; assay type: functional; settings: ATCC 44859, 24 h; outline: as §2
[6] = tested on: Mycobacterium avium; assay: Antimycobacterial activity against isoniazid, rifampicin, ethambutol and ofloxacin-resistant Mycobacterium avium My 330/88 after 14 days; assay type: functional; settings: My 330/88, 336 h; outline: as §1
[7] = tested on: Klebsiella pneumoniae; assay: Antibacterial activity against ESBL-positive Klebsiella pneumoniae J 14368/08 at 500 micromol/L after 24 to 48 hrs by broth microdilution method; assay type: functional, organism-based
Outline: (§4)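 Broth microdilution in Mueller–Hinton broth, compounds dissolved in DMSO, tested over a dilution series from 500 downward. MIC taken as ≥95% growth reduction (IC95) versus drug-free control. Benzylpenicillin comparator. Readings at 24 and 48 h.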

[8] = tested on: Candida tropicalis; assay: Antifungal activity against Candida tropicalis 156 at 500 micromol/L after 24 to 48 hrs by broth microdilution method; assay type: functional, organism-based; outline: as §2
[9] = tested on: Mycobacterium kansasii; assay: Antimycobacterial activity against Mycobacterium kansasii My 235/80 after 14 days; assay type: functional; settings: My 235/80, 336 h; outline: as §1
[10] = tested on: Staphylococcus aureus; assay: Antibacterial activity against methicillin-resistant Staphylococcus aureus H 5996/08 after 48 hrs by broth microdilution method; assay type: functional; settings: H 5996/08, 48 h; outline: as §4
[11] = tested on: Lichtheimia corymbifera; assay: Antifungal activity against Absidia corymbifera 272 after 24 hrs by broth microdilution method; assay type: functional; settings: Lichtheimia corymbifera, 272, 24 h; outline: as §2
[12] = tested on: Mycobacterium kansasii; assay: Antimycobacterial activity against Mycobacterium kansasii 6509/96 after 7 days; assay type: functional; settings: 6509/96, 168 h; outline: as §1
[13] = tested on: Aspergillus fumigatus; assay: Antifungal activity against Aspergillus fumigatus 231 after 48 hrs by broth microdilution method; assay type: functional; settings: Aspergillus fumigatus, 231, 48 h; outline: as §2
[14] = tested on: Trichophyton mentagrophytes; assay: Antifungal activity against Trichophyton mentagrophytes 445 after 120 hrs by broth microdilution method; assay type: functional; settings: Trichophyton mentagrophytes, 445, 120 h; outline: as §3
[15] = tested on: Candida albicans; assay: Antifungal activity against Candida albicans ATCC 44859 after 48 hrs by broth microdilution method; assay type: functional; settings: ATCC 44859, 48 h; outline: as §2
[16] = tested on: Mycobacterium kansasii; assay: Antimycobacterial activity against Mycobacterium kansasii My 235/80 after 7 days; assay type: functional; settings: My 235/80, 168 h; outline: as §1
[17] = tested on: Mycobacterium kansasii; assay: Antimycobacterial activity against Mycobacterium kansasii 6509/96 after 21 days; assay type: functional; settings: 6509/96, 504 h; outline: as §1
[18] = tested on: Staphylococcus epidermidis; assay: Antibacterial activity against Staphylococcus epidermidis H 6966/08 after 24 hrs by broth microdilution method; assay type: functional; settings: H 6966/08, 24 h; outline: as §4
[19] = tested on: Mycobacterium tuberculosis; assay: Antimycobacterial activity against Mycobacterium tuberculosis H37Rv My 331/88 after 14 days; assay type: functional; settings: H37Rv My 331/88, 336 h; outline: as §1
[20] = tested on: Aspergillus fumigatus; assay: Antifungal activity against Aspergillus fumigatus 231 after 24 hrs by broth microdilution method; assay type: functional; settings: Aspergillus fumigatus, 231, 24 h; outline: as §2
[21] = tested on: Trichosporon asahii; assay: Antifungal activity against Trichosporon asahii 1188 after 48 hrs by broth microdilution method; assay type: functional; settings: Trichosporon asahii, 1188, 48 h; outline: as §2
[22] = tested on: Klebsiella pneumoniae; assay: Antibacterial activity against Klebsiella pneumoniae D 11750/08 at 500 micromol/L after 24 to 48 hrs by broth microdilution method; assay type: functional, organism-based; outline: as §4
[23] = tested on: Staphylococcus epidermidis; assay: Antibacterial activity against Staphylococcus epidermidis H 6966/08 after 48 hrs by broth microdilution method; assay type: functional; settings: H 6966/08, 48 h; outline: as §4
[24] = tested on: Mycobacterium kansasii; assay: Antimycobacterial activity against Mycobacterium kansasii 6509/96 after 14 days; assay type: functional; settings: 6509/96, 336 h; outline: as §1
[25] = tested on: Staphylococcus aureus; assay: Antibacterial activity against Staphylococcus aureus CCM 4516/08 after 24 hrs by broth microdilution method; assay type: functional; settings: CCM 4516/08, 24 h; outline: as §4
[26] = tested on: Staphylococcus aureus; assay: Antibacterial activity against methicillin-resistant Staphylococcus aureus H 5996/08 after 24 hrs by broth microdilution method; assay type: functional; settings: H 5996/08, 24 h; outline: as §4
[27] = tested on: Mycobacterium avium; assay: Antimycobacterial activity against isoniazid, rifampicin, ethambutol and ofloxacin-resistant Mycobacterium avium My 330/88 after 21 days; assay type: functional; settings: My 330/88, 504 h; outline: as §1
[28] = tested on: Trichosporon asahii; assay: Antifungal activity against Trichosporon asahii 1188 after 24 hrs by broth microdilution method; assay type: functional; settings: Trichosporon asahii, 1188, 24 h; outline: as §2
[29] = tested on: Staphylococcus aureus; assay: Antibacterial activity against Staphylococcus aureus CCM 4516/08 after 48 hrs by broth microdilution method; assay type: functional; settings: CCM 4516/08, 48 h; outline: as §4
[30] = tested on: Enterococcus sp.; assay: Antibacterial activity against Enterococcus sp. J 14365/08 at 500 micromol/L after 24 to 48 hrs by broth microdilution method; assay type: functional, organism-based; outline: as §4
[31] = tested on: Pseudomonas aeruginosa; assay: Antibacterial activity against Pseudomonas aeruginosa CCM 1961 at 500 micromol/L after 24 to 48 hrs by broth microdilution method; assay type: functional, organism-based; outline: as §4
[32] = tested on: Mycobacterium tuberculosis; assay: Antimycobacterial activity against Mycobacterium tuberculosis H37Rv My 331/88 after 21 days; assay type: functional; settings: H37Rv My 331/88, 504 h; outline: as §1
[33] = tested on: HepG2; assay: Cytotoxicity against human HepG2 cells after 24 hrs by CellTiter assay; assay type: cell-based; settings: HepG2, 24 h
Outline: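 HepG2 cells (passage 27–33) in MEM with 10% FBS, L-glutamine and NEAA, seeded at 1×10^4 per well. Treated next day with compounds at 0.1–100 µM (or 0.1–25 µmol/L), triplicates, <1% DMSO, for 24 h at 37 °C, 5% CO2. MTS reagent added for 2 h, absorbance read at 490 nm. IC50 taken against untreated (100%) and 10% DMSO (0%) controls.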

[34] = tested on: Pichia kudriavzevii; assay: Antifungal activity against Candida krusei E28 after 48 hrs by broth microdilution method; assay type: functional; settings: E28, 48 h; outline: as §2
[35] = tested on: Lichtheimia corymbifera; assay: Antifungal activity against Absidia corymbifera 272 after 48 hrs by broth microdilution method; assay type: functional; settings: Lichtheimia corymbifera, 272, 48 h; outline: as §2
[36] = tested on: Escherichia coli; assay: Antibacterial activity against Escherichia coli CCM 4517 at 500 micromol/L after 24 to 48 hrs by broth microdilution method; assay type: functional, organism-based; outline: as §4

In the case of `CCOP(=O)(OCC)Oc1ccc(Br)cc1C(=O)Nc1cccc(F)c1`, the MIC [1] was 16 µM (≈ 7.14 µg/mL), the Activity [2] was “inactive” and the MIC80 [3] was > 500 µM. The MIC50 [4] was 62.5 µM (≈ 27.9 µg/mL), the MIC80 [5] was > 500 µM and the MIC [6] was 32 µM (≈ 14.3 µg/mL). The Activity [7] was “inactive”, the Activity [8] was “inactive” and the MIC [9] was 16 µM (≈ 7.14 µg/mL). The MIC95 [10] was 250 µM (≈ 112 µg/mL), the MIC50 [11] was > 500 µM and the MIC [12] was 8 µM (≈ 3.57 µg/mL). The MIC50 [13] was > 500 µM, the MIC50 [14] was 62.5 µM (≈ 27.9 µg/mL) and the MIC80 [15] was > 500 µM. For the same compound, the MIC [16] was 8 µM (≈ 3.57 µg/mL), the MIC [17] was 16 µM (≈ 7.14 µg/mL) and the MIC95 [18] was 250 µM (≈ 112 µg/mL). The MIC [19] was 8 µM (≈ 3.57 µg/mL), the MIC50 [20] was > 500 µM and the MIC80 [21] was > 500 µM. For the same compound, the Activity [22] was “inactive”, the MIC95 [23] was 250 µM (≈ 112 µg/mL) and the MIC [24] was 16 µM (≈ 7.14 µg/mL). For the same compound, the MIC95 [25] was 125 µM (≈ 55.8 µg/mL), the MIC95 [26] was 250 µM (≈ 112 µg/mL) and the MIC [27] was 32 µM (≈ 14.3 µg/mL). For the same compound, the MIC80 [28] was > 500 µM, the MIC95 [29] was 250 µM (≈ 112 µg/mL) and the Activity [30] was “inactive”. For the same compound, the Activity [31] was “inactive”, the MIC [32] was 8 µM (≈ 3.57 µg/mL) and the pIC50 [33] was 5.26. For the same compound, the MIC80 [34] was > 500 µM, the MIC50 [35] was > 500 µM and the Activity [36] was “inactive”.
In the case of `CCOP(=O)(OCC)Oc1ccc(Br)cc1C(=O)Nc1ccc(Cl)cc1`, the MIC [1] was 8 µM (≈ 3.7 µg/mL), the Activity [2] was “inactive” and the MIC80 [3] was > 500 µM. The MIC50 [4] was > 500 µM, the MIC80 [5] was > 500 µM and the MIC [6] was 8 µM (≈ 3.7 µg/mL). The Activity [7] was “inactive”, the Activity [8] was “inactive” and the MIC [9] was 4 µM (≈ 1.85 µg/mL). For the same compound, the MIC95 [10] was > 500 µM, the MIC50 [11] was > 500 µM and the MIC [12] was 4 µM (≈ 1.85 µg/mL). The MIC50 [13] was > 500 µM, the MIC50 [14] was > 500 µM and the MIC80 [15] was > 500 µM. It also gave an MIC [16] of 4 µM (≈ 1.85 µg/mL), an MIC [17] of 4 µM (≈ 1.85 µg/mL) and an MIC95 [18] of 500 µM (≈ 231 µg/mL). The MIC [19] was 2 µM (≈ 0.925 µg/mL), the MIC50 [20] was > 500 µM and the MIC80 [21] was > 500 µM. For the same compound, the Activity [22] was “inactive”, the MIC95 [23] was > 500 µM and the MIC [24] was 4 µM (≈ 1.85 µg/mL). The MIC95 [25] was 500 µM (≈ 231 µg/mL), the MIC95 [26] was 500 µM (≈ 231 µg/mL) and the MIC [27] was 8 µM (≈ 3.7 µg/mL). For the same compound, the MIC80 [28] was > 500 µM, the MIC95 [29] was > 500 µM and the Activity [30] was “inactive”. The Activity [31] was “inactive”, the MIC [32] was 4 µM (≈ 1.85 µg/mL) and the pIC50 [33] was 5.17. The MIC80 [34] was > 500 µM, the MIC50 [35] was > 500 µM and the Activity [36] was “inactive”.
